Laboratory results taken from ChEMBL document CHEMBL3244142, “Antifungal properties of 2-bromo-3-fluorosuccinic acid esters and related compounds” (1977).
≈ marks a conversion by molar mass, not a printed value. Counter-ions that a name gives are not always drawn. Calls of active or inactive are those of the source. No cut-off for these calls is given here.

Legend:
[1] = system: Aspergillus niger; assay: Antifungal activity against Aspergillus niger ATCC 1004 at <100 ug/ml at pH 5.6 after 5 days in presence of 10% beef serum; type: functional, organism-based
Method in brief: (§1)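 Agar-dilution MIC in Sabouraud dextrose agar at pH 5.6 or 7.0, with or without 10% beef serum. Plates were incubated at 28 °C for 5 days. MIC is the lowest concentration (µg/mL) giving 100% inhibition. Steps were 1 µg/mL up to 10, 2 µg/mL from 10–20, and 10 µg/mL from 20–100; 100 µg/mL was the top level, and no inhibition there is scored as >100.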

[2] = system: Aspergillus niger; assay: Antifungal activity against Aspergillus niger ATCC 1004 at <100 ug/ml at pH 7 after 5 days in absence of 10% beef serum; type: functional, organism-based; method in brief: as §1
[3] = system: Aspergillus niger; assay: Antifungal activity against Aspergillus niger ATCC 1004 at <100 ug/ml at pH 7 after 5 days in presence of 10% beef serum; type: functional, organism-based; method in brief: as §1
[4] = system: Trichophyton mentagrophytes; assay: Antifungal activity against Trichophyton mentagrophytes ATCC 9129 at pH 5.6 after 5 days in absence of 10% beef serum; type: functional; conditions: Trichophyton mentagrophytes, ATCC 9129, 120 h; read-out: MIC; method in brief: as §1
[5] = system: Trichophyton mentagrophytes; assay: Antifungal activity against Trichophyton mentagrophytes ATCC 9129 at pH 5.6 after 5 days in presence of 10% beef serum; type: functional; conditions: Trichophyton mentagrophytes, ATCC 9129, 120 h; read-out: MIC; method in brief: as §1
[6] = system: Trichophyton mentagrophytes; assay: Antifungal activity against Trichophyton mentagrophytes ATCC 9129 at pH 7 after 5 days in absence of 10% beef serum; type: functional; conditions: Trichophyton mentagrophytes, ATCC 9129, 120 h; read-out: MIC; method in brief: as §1
[7] = system: Trichophyton mentagrophytes; assay: Antifungal activity against Trichophyton mentagrophytes ATCC 9129 at pH 7 after 5 days in presence of 10% beef serum; type: functional; conditions: Trichophyton mentagrophytes, ATCC 9129, 120 h; read-out: MIC; method in brief: as §1
[8] = system: Aspergillus niger; assay: Antifungal activity against Aspergillus niger ATCC 1004 at <100 ug/ml at pH 5.6 after 5 days in absence of 10% beef serum; type: functional, organism-based; method in brief: as §1
[9] = system: Mucor mucedo; assay: Antifungal activity against Mucor mucedo ATCC 7941 at pH 7 after 20 h in absence of 10% beef serum; conditions: ATCC 7941, 20 h
[10] = system: Mucor mucedo; assay: Antifungal activity against Mucor mucedo ATCC 7941 at pH 7 after 20 h in presence of 10% beef serum; conditions: ATCC 7941, 20 h
[11] = system: Mucor mucedo; assay: Antifungal activity against Mucor mucedo ATCC 7941 at pH 5.6 after 20 h in absence of 10% beef serum; conditions: ATCC 7941, 20 h
[12] = system: Mucor mucedo; assay: Antifungal activity against Mucor mucedo ATCC 7941 at pH 5.6 after 20 h in presence of 10% beef serum; conditions: ATCC 7941, 20 h
[13] = system: Candida albicans; assay: Antifungal activity against Candida albicans ATCC 10231 at pH 7 after 20 h in absence of 10% beef serum; conditions: ATCC 10231, 20 h
[14] = system: Candida albicans; assay: Antifungal activity against Candida albicans ATCC 10231 at pH 7 after 20 h in presence of 10% beef serum; conditions: ATCC 10231, 20 h
[15] = system: Candida albicans; assay: Antifungal activity against Candida albicans ATCC 10231 at pH 5.6 after 20 h in absence of 10% beef serum; conditions: ATCC 10231, 20 h
[16] = system: Candida albicans; assay: Antifungal activity against Candida albicans ATCC 10231 at pH 5.6 after 20 h in presence of 10% beef serum; conditions: ATCC 10231, 20 h
[17] = system: Aspergillus niger; assay: Antifungal activity against Aspergillus niger ATCC 1004 at pH 5.6 after 5 days in presence of 10% beef serum; type: functional; conditions: Aspergillus niger, ATCC 1004, 120 h; read-out: MIC; method in brief: as §1
[18] = system: Aspergillus niger; assay: Antifungal activity against Aspergillus niger ATCC 1004 at pH 7 after 5 days in absence of 10% beef serum; type: functional; conditions: Aspergillus niger, ATCC 1004, 120 h; read-out: MIC; method in brief: as §1
[19] = system: Aspergillus niger; assay: Antifungal activity against Aspergillus niger ATCC 1004 at pH 7 after 5 days in presence of 10% beef serum; type: functional; conditions: Aspergillus niger, ATCC 1004, 120 h; read-out: MIC; method in brief: as §1
[20] = system: Aspergillus niger; assay: Antifungal activity against Aspergillus niger ATCC 1004 at pH 5.6 after 5 days in absence of 10% beef serum; type: functional; conditions: Aspergillus niger, ATCC 1004, 120 h; read-out: MIC; method in brief: as §1
[21] = system: Trichophyton mentagrophytes; assay: Antifungal activity against Trichophyton mentagrophytes ATCC 9129 at <100 ug/ml at pH 5.6 after 5 days in presence of 10% beef serum; type: functional, organism-based; method in brief: as §1
[22] = system: Trichophyton mentagrophytes; assay: Antifungal activity against Trichophyton mentagrophytes ATCC 9129 at <100 ug/ml at pH 7 after 5 days in presence of 10% beef serum; type: functional, organism-based; method in brief: as §1
[23] = system: Mucor mucedo; assay: Antifungal activity against Mucor mucedo ATCC 7941 at <100 ug/ml at pH 7 after 20 h in absence of 10% beef serum
[24] = system: Mucor mucedo; assay: Antifungal activity against Mucor mucedo ATCC 7941 at <100 ug/ml at pH 7 after 20 h in presence of 10% beef serum
[25] = system: Mucor mucedo; assay: Antifungal activity against Mucor mucedo ATCC 7941 at <100 ug/ml at pH 5.6 after 20 h in absence of 10% beef serum
[26] = system: Mucor mucedo; assay: Antifungal activity against Mucor mucedo ATCC 7941 at <100 ug/ml at pH 5.6 after 20 h in presence of 10% beef serum
[27] = system: Candida albicans; assay: Antifungal activity against Candida albicans ATCC 10231 at <100 ug/ml at pH 7 after 20 h in absence of 10% beef serum
[28] = system: Candida albicans; assay: Antifungal activity against Candida albicans ATCC 10231 at <100 ug/ml at pH 7 after 20 h in presence of 10% beef serum
[29] = system: Candida albicans; assay: Antifungal activity against Candida albicans ATCC 10231 at <100 ug/ml at pH 5.6 after 20 h in absence of 10% beef serum
[30] = system: Candida albicans; assay: Antifungal activity against Candida albicans ATCC 10231 at <100 ug/ml at pH 5.6 after 20 h in presence of 10% beef serum

Structure (SMILES)	MIC [4]	MIC [5]	MIC [6]	MIC [7]	MIC [9]	MIC [10]	MIC [11]	MIC [12]	MIC [13]	MIC [14]	MIC [15]	MIC [16]	MIC [17]	MIC [18]	MIC [19]	MIC [20]	inhibition [1]	inhibition [2]	inhibition [3]	inhibition [8]	also measured
COC(=O)/C=C/C(=O)OC [DIMETHYL FUMARATE]	8 µg/mL	16 µg/mL	20 µg/mL	30 µg/mL	40 µg/mL	50 µg/mL	18 µg/mL	30 µg/mL	90 µg/mL	90 µg/mL	60 µg/mL	60 µg/mL					inactive	inactive	inactive	inactive	
COC(=O)/C=C(/Br)C(=O)OC	4 µg/mL (≈ 17.9 µM)	5 µg/mL	7 µg/mL (≈ 31.4 µM)	14 µg/mL	40 µg/mL (≈ 179 µM)	40 µg/mL	10 µg/mL (≈ 44.8 µM)	40 µg/mL	90 µg/mL (≈ 404 µM)	90 µg/mL	90 µg/mL (≈ 404 µM)	80 µg/mL					inactive	inactive	inactive	inactive	
COC(=O)/C=C(\Br)C(=O)OC	< 1 µg/mL	3 µg/mL	3 µg/mL (≈ 13.5 µM)	9 µg/mL	5 µg/mL (≈ 22.4 µM)	14 µg/mL	3 µg/mL (≈ 13.5 µM)	4 µg/mL	18 µg/mL (≈ 80.7 µM)	20 µg/mL	12 µg/mL (≈ 53.8 µM)	14 µg/mL	16 µg/mL	18 µg/mL (≈ 80.7 µM)	20 µg/mL	14 µg/mL (≈ 62.8 µM)					
COC(=O)/C=C(\F)C(=O)OC	< 1 µg/mL	4 µg/mL	8 µg/mL (≈ 49.3 µM)	40 µg/mL	4 µg/mL (≈ 24.7 µM)	6 µg/mL	< 1 µg/mL	2 µg/mL	20 µg/mL (≈ 123 µM)	40 µg/mL	4 µg/mL (≈ 24.7 µM)	6 µg/mL	50 µg/mL	60 µg/mL (≈ 370 µM)		20 µg/mL (≈ 123 µM)			inactive		
CCOC(=O)[C@H](F)[C@@H](Br)C(=O)OCC (relative stereo)	< 1 µg/mL	2 µg/mL	2 µg/mL (≈ 7.38 µM)	5 µg/mL	4 µg/mL (≈ 14.8 µM)	9 µg/mL	2 µg/mL (≈ 7.38 µM)	6 µg/mL	7 µg/mL (≈ 25.8 µM)	14 µg/mL	4 µg/mL (≈ 14.8 µM)	5 µg/mL	20 µg/mL	20 µg/mL (≈ 73.8 µM)	30 µg/mL	18 µg/mL (≈ 66.4 µM)					
CCOC(=O)/C=C/C(=O)OCC	7 µg/mL (≈ 40.7 µM)	20 µg/mL	18 µg/mL (≈ 105 µM)	50 µg/mL	50 µg/mL (≈ 290 µM)	50 µg/mL	40 µg/mL (≈ 232 µM)	50 µg/mL	90 µg/mL (≈ 523 µM)		60 µg/mL (≈ 348 µM)	70 µg/mL					inactive	inactive	inactive	inactive	inhibition [28]: inactive

Further lines, with some results ahead:

MIC [4]	MIC [5]	MIC [6]	MIC [7]	MIC [9]	MIC [10]	MIC [11]	MIC [12]	MIC [13]	MIC [14]	MIC [15]	MIC [16]	MIC [17]	MIC [18]	MIC [19]	MIC [20]	Structure (SMILES)	inhibition [1]	inhibition [2]	inhibition [3]	inhibition [8]	also measured
< 1 µg/mL	5 µg/mL	2 µg/mL (≈ 6.69 µM)	14 µg/mL	3 µg/mL (≈ 10 µM)	14 µg/mL	< 1 µg/mL	14 µg/mL	4 µg/mL (≈ 13.4 µM)	14 µg/mL	3 µg/mL (≈ 10 µM)	5 µg/mL	18 µg/mL	40 µg/mL (≈ 134 µM)	60 µg/mL	18 µg/mL (≈ 60.2 µM)	CCCOC(=O)[C@@H](F)[C@@H](Br)C(=O)OCCC (relative stereo)					
16 µg/mL (≈ 62.4 µM)		50 µg/mL (≈ 195 µM)														CCCCCOC(=O)/C=C/C(=O)OCCCCC	inactive	inactive	inactive	inactive	inhibition [21]: inactive; inhibition [22]: inactive; inhibition [23]: inactive; inhibition [24]: inactive; inhibition [25]: inactive; inhibition [26]: inactive; inhibition [27]: inactive; inhibition [28]: inactive; inhibition [29]: inactive; inhibition [30]: inactive
< 1 µg/mL	< 1 µg/mL	< 1 µg/mL	< 1 µg/mL	< 1 µg/mL	< 1 µg/mL	< 1 µg/mL	< 1 µg/mL	< 1 µg/mL	< 1 µg/mL	< 1 µg/mL	< 1 µg/mL	< 1 µg/mL	< 1 µg/mL	< 1 µg/mL	< 1 µg/mL	C[C@@H]1[C@H](O)[C@@H](C)/C=C/C=C/C=C/C=C/C=C/C=C/C=C/[C@H](O[C@@H]2O[C@H](C)[C@@H](O)[C@H](N)[C@@H]2O)C[C@@H]2O[C@](O)(C[C@@H](O)C[C@@H](O)[C@H](O)CC[C@@H](O)C[C@@H](O)CC(=O)O[C@H]1C)C[C@H](O)[C@H]2C(=O)O [AMPHOTERICIN B]					
3 µg/mL (≈ 8.44 µM)		14 µg/mL (≈ 39.4 µM)														CCCCCOC(=O)[C@@H](F)[C@@H](Br)C(=O)OCCCCC (relative stereo)	inactive	inactive	inactive	inactive	inhibition [21]: inactive; inhibition [22]: inactive; inhibition [23]: inactive; inhibition [24]: inactive; inhibition [25]: inactive; inhibition [26]: inactive; inhibition [27]: inactive; inhibition [28]: inactive; inhibition [29]: inactive; inhibition [30]: inactive
12 µg/mL (≈ 33.8 µM)		40 µg/mL (≈ 113 µM)														CCCCCOC(=O)[C@H](F)[C@@H](Br)C(=O)OCCCCC (relative stereo)	inactive	inactive	inactive	inactive	inhibition [21]: inactive; inhibition [22]: inactive; inhibition [23]: inactive; inhibition [24]: inactive; inhibition [25]: inactive; inhibition [26]: inactive; inhibition [27]: inactive; inhibition [28]: inactive; inhibition [29]: inactive; inhibition [30]: inactive
< 1 µg/mL	< 1 µg/mL	3 µg/mL (≈ 2.7 µM)	9 µg/mL	< 1 µg/mL	2 µg/mL	< 1 µg/mL	< 1 µg/mL	< 1 µg/mL	2 µg/mL	< 1 µg/mL	< 1 µg/mL	5 µg/mL	8 µg/mL (≈ 7.21 µM)	10 µg/mL	2 µg/mL (≈ 1.8 µM)	CC1/C=C/C=C/C=C/C=C/C=C/C=C/C=C/C(OC2O[C@H](C)[C@@H](O)[C@H](N)[C@@H]2O)CC(O)C(C(=O)O)C(O)CC(=O)CC(O)CC(O)CC(O)CC(=O)CCCC(=O)CC(=O)OC1C(C)CC(C)C(O)CC(=O)c1ccc(N)cc1 (some centres not stated)					
